Measurements taken from publication PMC8040281 (EClinicalMedicine, 2021).
“Also recorded” adds a separate entry of the source. Read-outs that look alike come from different tables or passages of the source.

Columns and labels:
[1] = tested on: NSCLC cell lines harboring KRAS mutations; details: nonclinical studies; ref [15]; cited from earlier work
[2] = tested on: metastatic or advanced solid malignant tumors; test: Anti-tumor activity, RECIST 1.1, investigator assessed; assay type: in vivo, human
How it was run: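 Investigator-assessed RECIST 1.1 response in patients with measurable disease. Oral test compound given once daily continuously, alone or ~2 h before IV paclitaxel at label or institutional dose and schedule. Time to progression is given as a median in weeks by tumor type and KRAS status.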

[3] = First-in-human dose escalation: DLTs and MTD/RP2D; assay type: in vivo
How it was run: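 Oral test compound once daily, starting at 60 mg/m2 (0.1 of preclinical non-severely toxic dose). Accelerated titration used 100% increments until ≥Grade 2 toxicity (alopecia excepted), then 3+3 with 25–50% steps. BSA-based dosing (actual dose −20 to +15% of calculated) later switched to flat doses to nearest 50 mg. Taxanes given IV. Toxicity graded by investigator per CTCAE v4.03.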

[4] = assay type: in vivo, human
[5] = 12-lead ECG and 24-hour Holter monitoring; assay type: in vivo, human; details: ECG and Holter monitoring around first dose
How it was run: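 Oral test compound given once daily, first two doses 3–7 days apart. 12-lead ECGs were part of safety assessments. 24-hour digital Holter monitoring was run around the first dose to detect QTc changes.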

clinical = details: human, in vivo, po
[6] = TEAE, all dose levels, label TVB-2640 = monotherapy
[7] = across all dose levels, label TVB-2640 = monotherapy

TVB-3166
sensitivity of KRAS^MUT versus KRAS^WT NSCLC cell lines to killing [1]: more sensitive to killing with FASN inhibition than KRAS wild-type (KRAS^WT) lines

Cc1nnc(-c2cc(C(=O)N3CCC(c4ccc(C#N)cc4)CC3)c(C)cc2C2CCC2)[nH]1 [TVB-2640]
PR rate (confirmed) / best response of CR or PR ([2]; 6/53 evaluable patients with paclitaxel, label TVB-2640 = monotherapy): no patient treated with monotherapy had a complete or partial response; also recorded: No patient had a best response of complete response (CR) or partial response (PR)
time to progression (TTP), NSCLC KRAS^WT disease ([2]; median, N = 6 monotherapy, label TVB-2640 = monotherapy): 5 weeks
time to progression (TTP), NSCLC KRAS^MUT disease ([2]; median, N = 11 monotherapy, label TVB-2640 = monotherapy): 22 weeks
patients who experienced SD ([2]; monotherapy, 29/69 evaluable patients): 42%
DLT: PPE syndrome ([3]; Grade 3 with paclitaxel, label TVB-2640 = monotherapy): 3 n
DLTs, total number ([3]; all dose levels, label TVB-2640 = monotherapy): 6
nature of DLTs ([3]; in vivo): reversible skin and ocular effects
DLTs at 200 mg flat dose ([3]; label TVB-2640 = monotherapy (N = 6)): no DLTs observed
DLT: Grade 3 corneal edema ([3]; monotherapy): 1 n
DLT: iritis ([3]; monotherapy): 1 n
DLT: keratitis ([3]; monotherapy): 1 n
patients with DLTs at 250 mg flat dose ([3]; monotherapy, bilateral eye keratitis and PPE syndrome): 2 of 6
flat dose equivalent of the MTD/RP2D ([3]; monotherapy, depending on body surface area): 150 to 200 mg
Any TEAE ([4]; Any Grade, N = 76 monotherapy, N = 55 + paclitaxel): 75 (98.7) n (%)
Blood and lymphatic system disorders ([4]; TEAE, Any Grade): 11 (14•5) n (%)
Eye disorders ([4]; TEAE, Any Grade): 38 (50.0) n (%)
Gastrointestinal disorders ([4]; TEAE, Any Grade): 52 (68.4) n (%)
Infections and infestations ([4]; TEAE, Any Grade): 36 (47.4) n (%)
Investigations ([4]; TEAE, Any Grade): 22 (28•9) n (%)
Metabolism and nutrition system disorders ([4]; TEAE, Any Grade): 31 (40•8) n (%)
Musculoskeletal and connective tissue disorders ([4]; TEAE, Any Grade): 20 (26•3) n (%)
Nervous system disorders ([4]; TEAE, Any Grade): 27 (35•5) n (%)
Respiratory, thoracic, and mediastinal disorders ([4]; TEAE, Any Grade): 34 (44•7) n (%)
Skin and subcutaneous tissue disorders ([4]; TEAE, Any Grade): 63 (82.9) n (%)
PPE syndrome, incidence [4, 6]: 46%
alopecia, incidence [4, 6]: 61%
fatigue, incidence [4, 6]: 37%
decreased appetite, incidence ([4]; TEAE, monotherapy): 26%
dry eye, incidence ([4]; TEAE, monotherapy): 17%
dry skin, incidence ([4]; TEAE, monotherapy): 22%
lacrimation increased, incidence ([4]; TEAE, monotherapy): 13%
rash, incidence ([4]; TEAE, monotherapy): 11%
skin exfoliation, incidence ([4]; TEAE, monotherapy): 12%
Blood and lymphatic system disorders ([4]; TEAE, ≥Grade 3): 3 (3•9) n (%)
Eye disorders ([4]; TEAE, ≥Grade 3): 3 (3.9) n (%)
Gastrointestinal disorders ([4]; TEAE, ≥Grade 3): 3 (3.9) n (%)
Infections and infestations ([4]; TEAE, ≥Grade 3): 5 (6.6) n (%)
Investigations ([4]; TEAE, ≥Grade 3): 6 (7•9) n (%)
Metabolism and nutrition system disorders ([4]; TEAE, ≥Grade 3): 5 (6•6) n (%)
Musculoskeletal and connective tissue disorders ([4]; TEAE, ≥Grade 3): 3 (3•9) n (%)
Nervous system disorders ([4]; TEAE, ≥Grade 3): 1 (1•3) n (%)
Respiratory, thoracic, and mediastinal disorders ([4]; TEAE, ≥Grade 3): 2 (2•6) n (%)
Skin and subcutaneous tissue disorders ([4]; TEAE, ≥Grade 3): 8 (10.5) n (%)
adverse events resulting in dose reduction, patients [4, 7]: 28%
adverse events resulting in treatment discontinuation, patients [4, 7]: 22%
>Grade 2 skin or eye toxicities at the MTD ([4]; human, in vivo): no >Grade 2 skin or eye toxicities were observed
patients with serious pneumonitis ([4]; label TVB-2640 = monotherapy): not observed
Any ≥Grade 3 TEAE ([4]; ≥Grade 3, N = 76 monotherapy, N = 55 + paclitaxel): 44 (57.9) n (%)
QTc prolonging effect [5]: no clinically relevant QTc prolonging effect; also recorded: no significant gastrointestinal or serum chemistry toxicities or evidence of QTc prolongation; also recorded: no evidence of QTc prolongation
Tmax (clinical): ~4 h
half-life (clinical): 10 to 13 h
